# Data taken from ChEMBL document CHEMBL1141180, “Synthesis and antiviral activity of helioxanthin analogues” (J Med Chem, 2005).
# Experiments:
# Human alphaherpesvirus 2 [1] = experiment: Effective concentration to inhibit 50% of herpes simplex virus type 2 replication in a cell culture model; assay type: functional, organism-based
# Human alphaherpesvirus 1 [2] = experiment: Effective concentration to inhibit 50% of herpes simplex virus type 1 replication in a cell culture model; assay type: functional, organism-based
# [3] = Effective concentration to inhibit 50% of human immunodeficiency virus replication in a cell culture model; assay type: functional
# Hepatitis C virus [4] = experiment: Percent inhibition against Hepatitis C virus replication in a cell culture model; assay type: functional, Hepacivirus hominis
# Procedure, shortened: (§1)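 HCV replicon Huh-Luc/neo cells grown to confluence, then treated with varying drug concentrations in DMEM with 10% dFBS for 3 days. Medium was removed and cells lysed in passive lysis buffer, shaken 15 min at room temperature. Lysate was mixed with luciferase substrate and luminescence read immediately as the measure of replicon activity.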
# CCRF-CEM = experiment: Cytotoxicity against CEM cell lines of human; assay type: functional; details: read-out: ID50 (the source's name)
# MT2 = experiment: Cytotoxicity against MT-2 cell lines of human; assay type: functional; details: read-out: ID50 (the source's name)
# Hepatitis C virus [5] = experiment: Effective concentration to inhibit 50% of hepatitis C virus replication in a cell culture model; assay type: functional, organism-based, Hepacivirus hominis; procedure, shortened: as §1
# Human gammaherpesvirus 4 [6] = experiment: Effective concentration to inhibit 50% of epstein Barr virus replication in a cell culture model; assay type: functional, organism-based
# Human gammaherpesvirus 4 [7] = experiment: Effective concentration to inhibit 50 % of Epstein Barr virus replication in a cell culture model; assay type: functional, organism-based, epsteinBarr virus
# Hepatitis B virus [8] = experiment: Effective concentration to inhibit 50% of hepatitis B virus replication in a cell culture model; assay type: functional, organism-based
# [9] = Effective concentration to inhibit 50% of cytomegalovirus (CMV) replication in a cell culture model; assay type: functional
# Human alphaherpesvirus 2 [10] = experiment: Effective concentration to inhibit 50 % of herpes simplex virus type 2 replication in a cell culture model;ND=Not determined; details: Oryctolagus cuniculus
# Human alphaherpesvirus 1 [11] = experiment: Effective concentration to inhibit 50 % of Herpes simplex virus type 1 replication in a cell culture model; assay type: functional, organism-based
# Hepatitis B virus [12] = experiment: Effective concentration to inhibit 50 % of hepatitis B virus replication in a cell culture model (3.4>10); assay type: functional, organism-based
# Human alphaherpesvirus 2 [13] = experiment: Effective concentration to inhibit 50 % of Herpes simplex virus type 2 replication in a cell culture model; details: Oryctolagus cuniculus
Compound,EC50 (Human alphaherpesvirus 2 [1]) [µM],EC50 (Human alphaherpesvirus 1 [2]) [µM],EC50 [3] [µM],Inhibition (Hepatitis C virus [4]) [%],IC50 (CCRF-CEM) [µM],IC50 (MT2) [µM],EC50 (Hepatitis C virus [5]) [µM],EC50 (Human gammaherpesvirus 4 [6]) [µM],EC50 (Human gammaherpesvirus 4 [7]) [µM],EC50 (Hepatitis B virus [8]) [µM],EC50 [9] [µM],EC50 (Human alphaherpesvirus 2 [10]) [µM],EC50 (Human alphaherpesvirus 1 [11]) [µM],EC50 (Hepatitis B virus [12]) [µM],EC50 (Human alphaherpesvirus 2 [13]) [µM]
O=C1c2cc3ccc4c(c3c(-c3ccc5c(c3)OCO5)c2C(=O)N1CCCOCc1ccccc1)OCO4,> 50,> 50,> 100,62,> 100,> 100,10,> 5,,,,,,,
Nc1ccn([C@@H]2CS[C@H](CO)O2)c(=O)n1 [LAMIVUDINE],,,,,,,,,0.4,,,,,,
O=C1OCc2c1cc1ccc3c(c1c2-c1ccc2c(c1)OCO2)OCO3 [HELIOXANTHIN],35,2,> 2.5,,30,2.5,> 3,> 20,,> 1,7.3,,,,
O=C1OCc2c1cc1c(Cl)cc3c(c1c2-c1ccc2c(c1)OCO2)OCO3,> 25,23,> 50,,27,50,> 10,> 20,,> 60,8.8,,,,
Nc1nc2c(ncn2COCCO)c(=O)[nH]1 [ACYCLOVIR],,,,,,,,,,0.02,,51,8,,
O=C(O)c1cc2ccc3c(c2c(-c2ccc4c(c2)OCO4)c1CO)OCO3,25,9,> 10,,30,10,10,> 20,,,2.5,,,> 3.4,
O=C1OC(=O)c2c1cc1ccc3c(c1c2-c1ccc2c(c1)OCO2)OCO3,> 50,> 50,> 100,,> 50,> 100,> 10,> 20,,> 10,17.6,,,,
CCOC(=O)c1c(C(=O)OCC)c(-c2ccc3c(c2)OCO3)c2c3c(ccc2c1O)OCO3,,> 50,> 15,,39,15,> 10,> 10,,> 10,,,,,> 50
O=C(O)c1cc2c(Cl)cc3c(c2c(-c2ccc4c(c2)OCO4)c1CO)OCO3,> 20,> 50,> 60,,> 100,60,> 10,> 20,,> 10,> 20,,,,
O=c1[nH][nH]c(=O)c2c(-c3ccc4c(c3)OCO4)c3c4c(cc(Br)c3cc12)OCO4,> 20,16,2.5,45,28,> 100,3,> 20,,> 10,,,,,
